A short description of test [1]: selectivity ratio (Alpha-1[3H]-prazosin/Alpha2[3H]-clonidine).
A short description of test [2]: selectivity ratio (Alpha-1[Methoxiamine]/Alpha2[clonidine]. Put shortly: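 Ratio derived from Schild pA2 values in rat vas deferens: α1 antagonism against methoxamine contractions (24 °C Krebs, three antagonist concentrations) versus α2 antagonism against clonidine inhibition of field-stimulated twitch (33–34 °C, 80 V, 1 ms, 0.15 Hz).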
Test [3] concerns the target T1, Adrenergic receptor alpha-1 (Rattus norvegicus, UniProt P15823+P23944+P43140).
T1 sequence (P15823 whole entry): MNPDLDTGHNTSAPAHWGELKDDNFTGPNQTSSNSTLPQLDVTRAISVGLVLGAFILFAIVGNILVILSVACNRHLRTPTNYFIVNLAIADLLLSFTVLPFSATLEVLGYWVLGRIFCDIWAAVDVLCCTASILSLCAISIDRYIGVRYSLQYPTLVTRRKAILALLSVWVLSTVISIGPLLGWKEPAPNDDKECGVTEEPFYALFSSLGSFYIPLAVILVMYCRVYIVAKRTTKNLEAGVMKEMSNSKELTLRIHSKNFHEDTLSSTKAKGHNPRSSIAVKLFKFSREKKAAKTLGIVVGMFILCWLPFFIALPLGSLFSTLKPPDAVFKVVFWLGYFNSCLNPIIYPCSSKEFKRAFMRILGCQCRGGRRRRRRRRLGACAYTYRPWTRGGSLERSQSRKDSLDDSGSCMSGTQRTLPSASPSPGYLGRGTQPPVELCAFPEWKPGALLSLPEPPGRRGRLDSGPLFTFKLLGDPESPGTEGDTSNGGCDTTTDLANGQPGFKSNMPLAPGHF
T1 sequence (P23944 whole entry): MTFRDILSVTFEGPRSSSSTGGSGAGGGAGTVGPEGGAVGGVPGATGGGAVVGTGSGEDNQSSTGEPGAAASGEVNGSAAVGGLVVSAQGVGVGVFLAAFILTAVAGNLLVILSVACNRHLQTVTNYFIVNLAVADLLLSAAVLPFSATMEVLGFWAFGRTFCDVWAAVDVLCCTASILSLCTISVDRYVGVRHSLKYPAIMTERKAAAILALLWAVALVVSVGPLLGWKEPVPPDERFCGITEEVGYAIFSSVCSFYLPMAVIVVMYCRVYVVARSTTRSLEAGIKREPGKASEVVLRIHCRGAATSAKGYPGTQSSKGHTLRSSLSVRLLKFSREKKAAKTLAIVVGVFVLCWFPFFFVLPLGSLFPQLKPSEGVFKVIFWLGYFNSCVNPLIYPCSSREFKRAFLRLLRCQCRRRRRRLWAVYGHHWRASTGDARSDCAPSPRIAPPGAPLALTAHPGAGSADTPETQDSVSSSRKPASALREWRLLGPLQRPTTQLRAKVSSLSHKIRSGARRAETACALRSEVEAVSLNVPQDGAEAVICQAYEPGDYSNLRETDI
T1 sequence (P43140 whole entry): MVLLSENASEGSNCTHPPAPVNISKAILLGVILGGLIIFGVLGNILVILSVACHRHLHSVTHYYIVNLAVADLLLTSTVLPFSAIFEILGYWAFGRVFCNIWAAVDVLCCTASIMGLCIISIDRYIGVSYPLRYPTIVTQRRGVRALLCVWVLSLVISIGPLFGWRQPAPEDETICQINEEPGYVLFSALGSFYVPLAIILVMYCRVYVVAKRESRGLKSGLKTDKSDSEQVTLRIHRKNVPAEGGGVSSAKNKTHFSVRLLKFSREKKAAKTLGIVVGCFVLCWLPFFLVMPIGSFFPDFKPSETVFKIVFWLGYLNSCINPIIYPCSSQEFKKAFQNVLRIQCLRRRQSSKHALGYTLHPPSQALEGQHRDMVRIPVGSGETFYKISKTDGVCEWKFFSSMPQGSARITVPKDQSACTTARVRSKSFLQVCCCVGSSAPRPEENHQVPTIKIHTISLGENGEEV
Kind of test: Ability to displace [3H]prazosin from alpha-1 adrenergic receptor in rat brain homogenates in vitro. It counts as tissue-based. Put shortly:
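Rat brain cortex membranes in 50 mM Tris pH 7.7, washed at 48000g, final resuspension 150 volumes. Incubated with 0.03 nM [3H]prazosin and graded test concentrations for 90 min at 25 °C. Unlabeled phentolamine (10 μM) defined nonspecific binding. Filtered on GF/B, scintillation counted. Triplicate assays; IC50 from logit plot converted to apparent Ki via Cheng–Prusoff.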

The target in test [4] is T1, Adrenergic receptor alpha-1. The test can be described thus: In vitro antagonistic activity against alpha-1 adrenergic receptor in isolated unstimulated rat vas deferens (methoxamine-induced contractions).

The values below come from ChEMBL document CHEMBL1123816, “Synthesis and antidepressant properties of novel 2-substituted 4,5-dihydro-1H-imidazole derivatives” (J Med Chem, 1987).

The structures appear in SMILES notation.

As a reminder, the Ki is a measure of affinity in units of concentration, obtained from inhibition or displacement. Lower therefore signals a stronger hold on the target. Usually pA2 stands for the negative logarithm of the molar antagonist concentration that doubles the agonist concentration needed for the same response. Lower therefore signals a weaker antagonist. Regarding `CC1=C(CC2=NCCN2)CCc2ccccc21.Cl`, the Selectivity ratio is 12.3 in test [1] and 1.3 in test [2]. This compound displayed an inhibition constant Ki in test [3] of 148 nM. The compound also showed a pA2 in test [4] of 7.08.
As for `C1=C(CC2=NCCN2)CCc2ccccc21.Cl` [NAPAMEZOLE HYDROCHLORIDE], the Ratio in test [1] was determined as 3.4; in test [2], 7.8. In addition, in test [3], the Ki is 78 nM. In test [4], this compound came in with a pA2 of 6.87.
